One may read the IC50 as the midpoint of a concentration-inhibition curve. Higher therefore signals a need for much substance. Broadly, the EC50 is the concentration at which the effect is half-maximal. Read a high EC50 as weaker potency. One may read the EC90 as the concentration at which the effect reaches the 90% level. A high value points to a need for much substance.

The nature of assay [1]: Evaluated in vitro for their potential toxic effects on uninfected PHA-stimulated human PBM cells. In kind it is functional, cell-based. The procedure, abridged:
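Uninfected PHA-stimulated PBM cells from healthy seronegative donors (Ficoll-Hypaque) were plated at 5 × 10⁴ cells/well with 10-fold serial drug dilutions for 5 days at 37 °C, 5% CO₂. The MTT readout was taken at 570 nm after overnight dye and 5 h solubilization. IC50 came from median-effect curves.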

In a further assay the test system is Vero. The experiment in a line: Evaluated in vitro for their potential toxic effects against Vero cells. In kind it is functional, cell-based. The following applies: Chlorocebus sabaeus. The gist of the method:
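Log-phase Vero cells were seeded at 5 × 10³ cells/well in 10-fold serial drug dilutions and incubated 3 days at 37 °C, 5% CO₂. MTT dye was added overnight, then solubilized for 5 h and read at 570 nm. IC50 was taken from median-effect concentration-response curves.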

In another assay the test system is CCRF-CEM. Nature of the assay: Evaluated in vitro for their potential toxic effects human CEM cells. In kind it is functional, cell-based. The gist of the method: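 CEM T-lymphoblastoid cells in log phase, 2.5 × 10³ cells/well, were exposed to 10-fold serial drug dilutions for 4 days at 37 °C, 5% CO₂. Viability was read by MTT (overnight dye, 5 h solubilization, 570 nm). IC50 was determined by the median-effect method.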

In assay [2] the test system is Human immunodeficiency virus 1. Nature of the assay: (§1) In vitro anti-HIV activity was determined in PBM cells infected with HIV-1. In kind it is functional, organism-based. Particulars: Human immunodeficiency virus 1, PBMC. The gist of the method: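 PHA-stimulated (2-3 days) human PBM cells from healthy seronegative donors, infected in bulk for 1 h with HIV-1 LAI (100 TCID50/1 × 10⁷ cells in flasks or 200 TCID50/6 × 10⁵ cells/well). Infected cells went onto 10-fold serial compound dilutions in RPMI-1640 with 16% FBS, DEAE-dextran and IL-2, 5 days at 37 °C. Virion-pelleted supernatant RT activity was measured by poly(rA)·oligo(dT)/³H-TTP incorporation (37 °C, 2 h). EC50/EC90 came from median-effect curves.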

The test system of assay [3] is Vero (Chlorocebus sabaeus). The experiment in a line: Evaluated in vitro for their potential toxic effects against Vero cells.
Assay [4] is described as follows: Fold increase was determined from the ratio of EC90 (HIV-1M184V) / EC90 (HIV-1xxBRU). In kind it is functional. The procedure, abridged:
(§2)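 Molecular clones HIV-1 xxBru (wild type) and HIV-1 M184Vpitt infected PHA-stimulated human PBM cells in bulk for 1 h. Cells were cultured with 10-fold serial compound dilutions, 5 days, 37 °C, 5% CO2. Read-out was supernatant RT activity with ³H-TTP incorporation. EC50 and EC90 were taken from concentration-response curves by the median effect method. Fold increase = EC90(M184V)/EC90(xxBru).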

Assay [5] relates to Human immunodeficiency virus 1. Nature of the assay: Antiviral activity was determined against lamivudine-resistant mutant M184V strain. The assay is classed as functional. The procedure, abridged:
as §2

Assay [6] relates to Human immunodeficiency virus 1. The experiment in a line: Antiviral activity was determined against WT (HIV-1xxBRU). In kind it is functional. The procedure, abridged: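 Molecular infectious clone HIV-1 xxBru was used to infect PHA-stimulated human PBM cells in bulk for 1 h (100 TCID50/1 × 10⁷ cells or 200 TCID50/6 × 10⁵ cells/well). Cells were cultured 5 days at 37 °C with 10-fold serial compound dilutions. Readout was supernatant RT activity, with ³H-TTP incorporation on poly(rA)·oligo(dT). EC50 was derived by the median-effect method.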

Assay [7] is described as follows: as §1. Particulars: Homo sapiens, PBMC.

For `Nc1nc(=O)n([C@H]2S[C@@H](CO)C=C2F)cc1F`, the IC50 (in assay [1]; in the assay with Vero; with CCRF-CEM) was over 100 µM each time. The compound further came in with a half-maximal effective concentration (EC50) in [2] of 0.15 µM.
Take `Nc1nc(O)c2ncn([C@H]3S[C@@H](CO)C=C3F)c2n1`: the IC50 in [1] is over 100 µM; with Vero it was 66.4 µM; in the assay on CCRF-CEM, 41.5 µM. For the same compound, the EC50 in assay [2] amounted to 43.5 µM.
The corresponding values for `O=c1ccn([C@H]2S[C@@H](CO)C=C2F)c(=O)[nH]1` are over 100 µM, over 100 µM, over 100 µM and over 100 µM.
Consider `OC[C@H]1C=C(F)[C@@H](n2cnc3c(O)ncnc32)S1`, for which the IC50 (in [1]; with Vero; in the assay with CCRF-CEM) was over 100 µM throughout. In assay [2], the EC50 is 15.5 µM.
As to `Cc1cn([C@H]2S[C@@H](CO)C=C2F)c(=O)[nH]c1=O`, the concentration for half-maximal inhibition (IC50) (in assay [1]; in the assay with Vero; in the assay on CCRF-CEM) was over 100 µM each time. In addition, the EC50 in [2] was over 100 µM.
`Nc1ccn([C@H]2S[C@@H](CO)C=C2F)c(=O)n1`: the IC50 (in assay [3]; in assay [1]; in the assay with CCRF-CEM) was over 100 µM throughout. Also, the FI in assay [4] is over 100. Besides, the EC90 in assay [5] is over 100 µM; in [6], 1.4 µM. This compound had an EC50 in [2] of 0.12 µM.
With `Nc1ncnc2c1ncn2[C@H]1S[C@@H](CO)C=C1F`, the IC50 (in [1]; with Vero; with CCRF-CEM) was over 100 µM throughout. This compound also returned an EC50 in assay [2] of 1.7 µM.
Take `Cc1cn([C@H]2C[C@H](N=[N+]=[N-])[C@@H](CO)O2)c(=O)[nH]c1=O` [ZIDOVUDINE]: the IC50 was over 100 µM in [1], 14.3 µM with Vero and 29 µM in the assay with CCRF-CEM. Further, in [7], the EC50 was found to be 0.004 µM.

Values taken from ChEMBL document CHEMBL1145955, “Synthesis, anti-HIV activity, and molecular mechanism of drug resistance of L-2',3'-didehydro-2',3'-dideoxy-2'-fluoro-4'-thionucleosides” (J Med Chem, 2003).
